Source: ChEMBL document CHEMBL1132296, “Anticonvulsant and sodium channel-blocking properties of novel 10,11-dihydro-5H-dibenz[b,f]azepine-5-carboxamide derivatives” (J Med Chem, 1999)

Legend:
[1] = test system: Rattus norvegicus; assay: t max for anticonvulsant activity was tested in rats intraperitoneally; type: functional, organism-based
[2] = test system: Rattus norvegicus; assay: Compound was tested for anticonvulsant activity administered by gastric tube in rat by MES test; type: functional
Outline: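 Rats, oral by gastric tube, tested at t_max. Rats were pre-screened in a first MES session through corneal electrodes after oxibuprocaine eye drops, and only typical tonic–clonic convulsers were kept. Next day, compound or vehicle, then MES sessions 2 or 4 h and 6, 8 or 12 h post-dose. Endpoint was abolition of hindleg tonic extension. 5–8 rats/group; ED50 from logistic fit.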

[3] = test system: Rattus norvegicus; assay: Compound was tested for anticonvulsant activity administered by gastric tube in rat by rotarod test; type: functional
[4] = organism: Rattus norvegicus; assay: Protective index value of the compound, given by gastric tube (TD50/ED50); type: functional, Stomach
Outline: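 Ratio TD50/ED50 from oral (gastric tube) rotarod and MES tests in rats at t_max. Both values come from logistic fits, 5–8 rats/group.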

[5] = molecular target: T1, Sodium channel alpha subunits; brain (Types I, II, III) (Rattus norvegicus) (UniProt P04775+P04774+P08104); assay: Percent inhibition of 22Na+ uptake by voltage sensitive sodium channel of rat cortical synaptosomes at 30 uM; type: functional, subcellular
T1 sequence (P04775 whole entry, looked up, other chains not shown): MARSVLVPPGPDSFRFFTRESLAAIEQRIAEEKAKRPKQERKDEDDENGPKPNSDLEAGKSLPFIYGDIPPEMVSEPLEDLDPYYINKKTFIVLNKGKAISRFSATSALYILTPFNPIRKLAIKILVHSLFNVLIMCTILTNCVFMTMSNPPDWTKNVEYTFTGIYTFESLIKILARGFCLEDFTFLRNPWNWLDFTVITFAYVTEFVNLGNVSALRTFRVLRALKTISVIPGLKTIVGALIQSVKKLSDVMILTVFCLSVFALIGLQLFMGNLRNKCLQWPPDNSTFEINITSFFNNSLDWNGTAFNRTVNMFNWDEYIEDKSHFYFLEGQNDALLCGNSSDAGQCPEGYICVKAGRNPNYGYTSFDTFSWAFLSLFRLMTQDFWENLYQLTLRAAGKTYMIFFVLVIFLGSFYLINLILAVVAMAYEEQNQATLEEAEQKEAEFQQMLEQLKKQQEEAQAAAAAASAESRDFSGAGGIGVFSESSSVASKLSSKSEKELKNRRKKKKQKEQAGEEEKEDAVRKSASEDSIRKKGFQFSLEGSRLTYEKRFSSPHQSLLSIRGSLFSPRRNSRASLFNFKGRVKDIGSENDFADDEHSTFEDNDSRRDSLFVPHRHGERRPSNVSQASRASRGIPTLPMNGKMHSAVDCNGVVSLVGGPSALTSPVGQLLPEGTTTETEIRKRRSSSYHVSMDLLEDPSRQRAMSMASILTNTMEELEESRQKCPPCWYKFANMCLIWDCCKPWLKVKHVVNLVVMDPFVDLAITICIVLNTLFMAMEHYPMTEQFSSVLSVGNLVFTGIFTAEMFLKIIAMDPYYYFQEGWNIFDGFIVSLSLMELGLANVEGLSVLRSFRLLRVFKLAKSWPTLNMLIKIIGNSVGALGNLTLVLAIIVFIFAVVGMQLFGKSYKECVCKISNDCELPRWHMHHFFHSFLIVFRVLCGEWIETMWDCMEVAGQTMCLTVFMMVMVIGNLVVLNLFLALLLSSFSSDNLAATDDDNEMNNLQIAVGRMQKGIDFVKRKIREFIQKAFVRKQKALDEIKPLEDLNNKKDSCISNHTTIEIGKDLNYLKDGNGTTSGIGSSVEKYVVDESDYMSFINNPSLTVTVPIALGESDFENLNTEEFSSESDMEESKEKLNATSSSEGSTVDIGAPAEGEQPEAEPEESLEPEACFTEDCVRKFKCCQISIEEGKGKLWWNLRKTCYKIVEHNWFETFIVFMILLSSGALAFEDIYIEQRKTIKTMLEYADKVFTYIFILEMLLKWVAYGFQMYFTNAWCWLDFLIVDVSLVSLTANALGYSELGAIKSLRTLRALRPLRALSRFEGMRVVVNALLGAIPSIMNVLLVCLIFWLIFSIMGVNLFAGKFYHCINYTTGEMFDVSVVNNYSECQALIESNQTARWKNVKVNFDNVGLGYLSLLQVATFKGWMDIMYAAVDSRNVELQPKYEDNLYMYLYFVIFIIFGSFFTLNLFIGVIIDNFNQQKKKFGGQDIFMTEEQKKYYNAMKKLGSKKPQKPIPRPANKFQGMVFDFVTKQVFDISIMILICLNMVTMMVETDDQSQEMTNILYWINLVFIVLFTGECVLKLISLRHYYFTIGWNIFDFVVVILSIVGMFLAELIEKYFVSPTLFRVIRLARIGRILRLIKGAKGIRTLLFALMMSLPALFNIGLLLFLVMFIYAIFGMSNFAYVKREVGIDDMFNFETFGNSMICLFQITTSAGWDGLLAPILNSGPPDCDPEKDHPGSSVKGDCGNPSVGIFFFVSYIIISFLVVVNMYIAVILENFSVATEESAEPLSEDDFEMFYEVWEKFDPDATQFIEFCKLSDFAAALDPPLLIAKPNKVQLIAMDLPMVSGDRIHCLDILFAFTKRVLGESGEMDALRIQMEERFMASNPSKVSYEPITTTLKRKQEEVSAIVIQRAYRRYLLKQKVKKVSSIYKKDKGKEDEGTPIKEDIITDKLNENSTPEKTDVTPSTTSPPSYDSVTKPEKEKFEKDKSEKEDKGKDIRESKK
T1 sequence (P08104 whole entry, looked up, other chains not shown): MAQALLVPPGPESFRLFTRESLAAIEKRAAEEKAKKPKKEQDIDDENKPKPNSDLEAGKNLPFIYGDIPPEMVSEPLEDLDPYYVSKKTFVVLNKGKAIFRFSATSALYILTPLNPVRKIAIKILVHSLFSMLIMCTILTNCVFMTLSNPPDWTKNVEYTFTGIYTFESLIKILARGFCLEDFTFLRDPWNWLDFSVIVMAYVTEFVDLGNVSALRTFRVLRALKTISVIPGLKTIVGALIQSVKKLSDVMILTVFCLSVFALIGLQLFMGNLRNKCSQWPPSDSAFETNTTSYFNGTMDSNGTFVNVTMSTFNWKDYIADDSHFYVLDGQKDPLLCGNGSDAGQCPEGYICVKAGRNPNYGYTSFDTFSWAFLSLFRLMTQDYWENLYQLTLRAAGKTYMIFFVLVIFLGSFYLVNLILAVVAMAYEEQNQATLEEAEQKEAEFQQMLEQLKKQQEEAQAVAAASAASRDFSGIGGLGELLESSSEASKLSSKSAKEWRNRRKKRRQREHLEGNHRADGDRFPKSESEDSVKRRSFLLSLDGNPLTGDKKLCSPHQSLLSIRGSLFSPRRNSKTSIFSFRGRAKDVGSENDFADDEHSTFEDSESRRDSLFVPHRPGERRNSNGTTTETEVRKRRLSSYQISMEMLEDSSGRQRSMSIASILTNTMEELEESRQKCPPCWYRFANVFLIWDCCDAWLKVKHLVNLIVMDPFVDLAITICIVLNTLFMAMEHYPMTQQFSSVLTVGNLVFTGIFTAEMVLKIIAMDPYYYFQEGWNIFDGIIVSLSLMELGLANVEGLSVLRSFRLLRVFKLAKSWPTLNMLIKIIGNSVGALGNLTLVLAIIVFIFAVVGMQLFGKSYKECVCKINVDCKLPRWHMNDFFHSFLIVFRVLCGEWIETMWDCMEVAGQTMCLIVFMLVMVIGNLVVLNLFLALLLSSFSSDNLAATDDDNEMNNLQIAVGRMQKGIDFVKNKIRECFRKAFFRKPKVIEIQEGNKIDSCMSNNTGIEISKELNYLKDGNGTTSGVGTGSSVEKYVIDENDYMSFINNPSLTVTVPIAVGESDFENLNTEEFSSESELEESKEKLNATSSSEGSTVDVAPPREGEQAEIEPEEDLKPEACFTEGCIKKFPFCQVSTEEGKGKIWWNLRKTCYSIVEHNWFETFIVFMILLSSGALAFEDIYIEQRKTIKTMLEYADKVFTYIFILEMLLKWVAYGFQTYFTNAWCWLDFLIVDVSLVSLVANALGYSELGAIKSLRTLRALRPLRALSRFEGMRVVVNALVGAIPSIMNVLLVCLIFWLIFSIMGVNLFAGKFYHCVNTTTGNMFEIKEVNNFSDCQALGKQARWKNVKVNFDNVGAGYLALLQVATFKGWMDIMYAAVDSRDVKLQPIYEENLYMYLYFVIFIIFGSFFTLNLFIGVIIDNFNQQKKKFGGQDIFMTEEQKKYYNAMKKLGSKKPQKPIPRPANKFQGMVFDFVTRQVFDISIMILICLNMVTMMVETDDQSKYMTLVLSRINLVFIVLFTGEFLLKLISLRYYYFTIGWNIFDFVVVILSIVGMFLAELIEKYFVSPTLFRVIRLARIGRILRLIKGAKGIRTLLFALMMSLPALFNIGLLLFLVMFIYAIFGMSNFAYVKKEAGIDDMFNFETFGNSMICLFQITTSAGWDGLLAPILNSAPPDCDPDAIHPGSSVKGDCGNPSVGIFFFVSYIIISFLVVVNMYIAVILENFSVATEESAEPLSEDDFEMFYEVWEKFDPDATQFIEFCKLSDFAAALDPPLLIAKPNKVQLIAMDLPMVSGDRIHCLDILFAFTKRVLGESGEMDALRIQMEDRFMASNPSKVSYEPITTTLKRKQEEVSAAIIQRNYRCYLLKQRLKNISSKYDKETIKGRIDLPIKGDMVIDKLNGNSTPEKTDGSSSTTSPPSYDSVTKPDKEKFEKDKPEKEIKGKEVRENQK

[6] = organism: Rattus norvegicus; assay: Compound was tested for anticonvulsant activity against MES-induced seizures in rat; design: concentration or dose not given beside the values
[7] = molecular target: T1, Sodium channel alpha subunits; brain (Types I, II, III) (Rattus norvegicus); assay: Percent inhibition of 22Na+ uptake by voltage sensitive sodium channel of rat cortical synaptosomes at 300 uM; type: functional, subcellular
[8] = test system: Rattus norvegicus; assay: Protective index value of the compound, given by intraperitoneally (TD50/ED50); type: functional
Outline: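 Ratio TD50/ED50 from intraperitoneal rotarod and MES tests in rats. Both values come from logistic fits, 5–8 rats/group.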

[9] = test system: Rattus norvegicus; assay: Compound was tested intraperitoneally for anticonvulsant activity against MES-induced seizures in rat by MES test; type: functional; settings: ip
Outline: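 Intraperitoneal dosing to rats, MES given at t_max. Corneal electrodes after oxibuprocaine eye drops; abolition of hindleg tonic extensor component as endpoint. 5–8 rats/group; ED50 from logistic equation fit.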

[10] = test system: Rattus norvegicus; assay: Compound was tested intraperitoneally for anticonvulsant activity by rotarod test; type: functional; settings: ip
Outline: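 Rats trained to stay 3 min on a 5-cm rod rotating at 6 rpm. Next day, compound ip in DMSO (2 mL/kg), placed on rod 15 min later at 6 rpm. Deficit = failure to hold equilibrium 1 min in each of three trials. 5–8 rats/group; TD50 from logistic fit.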

[11] = molecular target: Sodium channel alpha subunits; brain (Types I, II, III) (Rattus norvegicus, UniProt P04775+P04774+P08104); assay: Displacement of [3H]BTX from voltage-gated sodium channel of rat cortical synaptosomes; type: subcellular
[12] = test system: Rattus norvegicus; assay: t max was for the anticonvulsant effect was tested in rats administered by gastric tube; t max; type: functional, organism-based; settings: Stomach
[13] = molecular target: T1, Sodium channel alpha subunits; brain (Types I, II, III) (Rattus norvegicus); assay: Percent inhibition of 22Na+ uptake by voltage sensitive sodium channel of rat cortical synaptosomes at 100 uM; type: functional, subcellular
[14] = molecular target: T1, Sodium channel alpha subunits; brain (Types I, II, III) (Rattus norvegicus); settings: 300 uM

Structure (SMILES) | Tmax [1] | Protection [6] | ED50 [9] | TD50 [10] | other results
CC(=O)O[C@H]1Cc2ccccc2N(C(N)=O)c2ccccc21 [ESLICARBAZEPINE ACETATE] | 15 min | 100% | 6.3 mg/kg | 78.6 mg/kg | ED50 [2]: 4.7 mg/kg; TD50 [3]: 359 mg/kg; Protective index [4]: 76.3; inhibition [5]: 52.6%; inhibition [7]: 95.6%; Protective index [8]: 12.5; IC50 [11]: 138 µM; Tmax [12]: 120 min; inhibition [13]: 73.4%
NC(=O)N1c2ccccc2C[C@@H](O)c2ccccc21 | 30 min | – | 17.9 mg/kg | 97.4 mg/kg | –
NC(=O)N1c2ccccc2CC(OC(=O)CCl)c2ccccc21 (centres undefined) | – | 0.5% | – | – | –
NC(=O)N1c2ccccc2CC(OC=O)c2ccccc21 (centres undefined) | – | 32.1% | – | – | –
CC(=O)O[C@@H]1Cc2ccccc2N(C(N)=O)c2ccccc21 | 60 min | 5.9% | 18 mg/kg | 135 mg/kg | ED50 [2]: 10.9 mg/kg; TD50 [3]: > 1000 mg/kg; Protective index [4]: >91.7; inhibition [5]: 17.9%; inhibition [7]: 73.2%; Protective index [8]: 7.5; IC50 [11]: 113 µM; Tmax [12]: 480 min; inhibition [13]: 57.7%
COc1ccc(CC(=O)OC2Cc3ccccc3N(C(N)=O)c3ccccc32)cc1 (centres undefined) | – | 8.1% | – | – | –
NC(=O)N1c2ccccc2CC(=O)c2ccccc21 [OXCARBAZEPINE] | 5 min | – | 6.1 mg/kg | 40.1 mg/kg | ED50 [2]: 10 mg/kg; TD50 [3]: > 1000 mg/kg; inhibition [5]: 31.2%; inhibition [14]: 76.2%; IC50 [11]: 161 µM; Tmax [12]: 120 min; inhibition [13]: 50.2%
CC(=O)OC1Cc2ccccc2N(C(N)=O)c2ccccc21 (centres undefined) | 5 min | 54.4% | 13.1 mg/kg | 130 mg/kg | ED50 [2]: 13.5 mg/kg; TD50 [3]: 428 mg/kg; Protective index [4]: 31.7; inhibition [5]: 42.2%; inhibition [7]: 82.1%; Protective index [8]: 9.9; IC50 [11]: 141 µM; Tmax [12]: 120 min; inhibition [13]: 61.8%
CCCC(=O)OC1Cc2ccccc2N(C(N)=O)c2ccccc21 (centres undefined) | – | 34.2% | – | – | –
NC(=O)N1c2ccccc2CC(OC(=O)Cc2ccc([N+](=O)[O-])cc2)c2ccccc21 (centres undefined) | – | 13.8% | – | – | –
CCCC(CC)C(=O)OC1Cc2ccccc2N(C(N)=O)c2ccccc21 (centres undefined) | – | -12.8% | – | – | –
CC(C)(C)C(=O)OC1Cc2ccccc2N(C(N)=O)c2ccccc21 (centres undefined) | – | 6.5% | – | – | –
CCCCCCCCCCCCCCCCCC(=O)OC1Cc2ccccc2N(C(N)=O)c2ccccc21 (centres undefined) | – | 0.8% | – | – | –
CCOC(=O)OC1Cc2ccccc2N(C(N)=O)c2ccccc21 (centres undefined) | – | 18.3% | – | – | –
NC(=O)N1c2ccccc2CC(O)c2ccccc21 (centres undefined) [LICARBAZEPINE] | 15 min | – | 14.6 mg/kg | 89.3 mg/kg | –
NC(=O)N1c2ccccc2CC(OC(=O)c2ccccc2)c2ccccc21 (centres undefined) | – | 17.2% | – | – | –
NC(=O)N1c2ccccc2CC(OC(=O)CBr)c2ccccc21 (centres undefined) | – | 15.1% | – | – | –
NC(=O)N1c2ccccc2C[C@H](O)c2ccccc21 [ESLICARBAZEPINE] | 30 min | – | 17.1 mg/kg | 96.6 mg/kg | –
CCCC(CCC)C(=O)OC1Cc2ccccc2N(C(N)=O)c2ccccc21 (centres undefined) | – | 0.2% | – | – | –
CC(Cl)C(=O)OC1Cc2ccccc2N(C(N)=O)c2ccccc21 (centres undefined) | – | 3.9% | – | – | –
CC(=O)Oc1ccccc1C(=O)OC1Cc2ccccc2N(C(N)=O)c2ccccc21 (centres undefined) | – | 10.2% | – | – | –
CCC(=O)OC1Cc2ccccc2N(C(N)=O)c2ccccc21 (centres undefined) | – | 40.6% | – | – | –
NC(=O)N1c2ccccc2C=Cc2ccccc21 [CARBAMAZEPINE] | 15 min | – | 3.4 mg/kg | 27.4 mg/kg | ED50 [2]: 5.4 mg/kg; TD50 [3]: 251 mg/kg; inhibition [5]: 22.6%; inhibition [7]: 64.8%; IC50 [11]: 210 µM; Tmax [12]: 120 min; inhibition [13]: 44.3%
NC(=O)N1c2ccccc2CC(OC(=O)c2cccnc2)c2ccccc21 (centres undefined) | – | 32.8% | – | – | –
